Test results published in publication PMC10013843 (Molecular psychiatry, 2022).

Tests used:
[1] = system: NMDA receptors; test: [^3H]MK-801 competition binding, rat brain membranes
[2] = target: mu-opioid receptors, MOR (Rattus norvegicus, UniProt P33535); test: [^3H]DAMGO competition binding, rat brain membranes
[3] = target: MOR (OPRM1) (Homo sapiens, UniProt P35372); test: cAMP BRET; format: cell-based; conditions: HEK-293 cells, up to a concentration of 1 mM
Method in brief: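 HEK-293 cells (DMEM, 10% FBS, 37°C/5% CO2) were PEI-transfected with 5 μg untagged MOR, KOR or DOR plus 5 μg CAMYEL cAMP biosensor and used 48 h later. Cells were suspended in DPBS with 100 μM metabisulfite and 5.5 mM glucose and kept 45 min in the dark. Forskolin (10 μM) was added for 5 min, then coelenterazine H (5 μM) for 5 min, then compound. BRET (535/475 nm) was read 5 min later, forskolin-only background subtracted, and expressed as % of each receptor's maximum. Triplicates; 3–6 experiments for EC50/Emax.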

[4] = system: >80 receptor and enzymatic binding sites; test: Receptor and enzyme competitive screen; conditions: 100 nM
Method in brief: (§1)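 In an outsourced panel, membranes from stable cell lines expressing each receptor or enzyme were incubated with the target's radioligand, with or without test compound at 100 nM or 10 μM. A reference compound ran concurrently, and a specific agonist or antagonist defined nonspecific binding. Bound ligand was collected by vacuum filtration through presoaked glass-fibre filters, washed with ice-cold buffer and counted by scintillation.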

[5] = target: Neurokinin receptor (NK1) (Homo sapiens, UniProt P25103); test: Receptor and enzyme competitive screen; format: binding; conditions: 10 μM
Method in brief: as §1

[6] = target: mGluR2 (Homo sapiens, UniProt Q14416); test: [^3H]LY341495 competition binding, recombinant receptor membranes; conditions: membranes expressing human recombinant mGluR2
[7] = system: mGluR2/3; test: mGluR functional assay; format: biochemical
[8] = target: mGluR1 (Homo sapiens, UniProt Q13255); test: mGluR functional assay; format: biochemical
[9] = target: mGluR6 (Homo sapiens, UniProt O15303); test: mGluR functional assay; format: biochemical
[10] = target: mGluR8 (Homo sapiens, UniProt O00222); test: mGluR functional assay; format: biochemical
[11] = target: sigma-1 receptors (Rattus norvegicus, UniProt Q9R0C9); test: [^3H]-pentazocine competition binding, rat brain membranes
[12] = system: cDNA libraries derived from human adult brain, human lung cancer cells, and human placenta; test: Yeast 3-hybrid screen, human cDNA libraries; conditions: lung cancer cell and placenta libraries
[13] = target: tropomyosin receptor kinase B (TrkB) (Homo sapiens, UniProt Q16620); test: Screening and target deconvolution experiments; format: binding
[14] = target: glucocorticoid receptor (GR) (Homo sapiens, UniProt P04150); test: Screening and target deconvolution experiments; format: binding
[15] = system: rats; test: [^18F]-FDG PET brain metabolic mapping; format: in vivo, rat; conditions: 10 mg/kg i.v. infusion in 40 min
Method in brief: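 Rats were handling- and arena-habituated and fasted 16 h. Awake in an open field, they received a continuous IV infusion of buffered saline (n = 4) or test compound (10 mg/kg over 40 min, n = 5). Ten min after infusion start, [18F]-FDG (13 MBq) was given IP. Rats were anesthetized 30 min later and brains PET-scanned. SUVR images used whole brain as reference, analysed voxel-wise and by atlas-based ROIs.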

[16] = system: mice; test: Open-field locomotor activity; format: in vivo, mouse; conditions: male mice; single 10, 30, 65 mg/kg IP
[17] = system: rats; test: Heroin self-administration and substitution; format: in vivo, rat; conditions: 0.5 mg/kg/inf IV
[18] = after administration of antidepressant-like doses; cited from earlier work
[19] = after i.p. injection of antidepressant-relevant doses in mice; cited from earlier work
[20] = system: rats; conditions: i.v. doses up to 160 mg/kg; cited from earlier work
[21] = system: opioid receptors; conditions: not tested experimentally; cited from earlier work

Chain of mu-opioid receptors, MOR (P33535 whole entry): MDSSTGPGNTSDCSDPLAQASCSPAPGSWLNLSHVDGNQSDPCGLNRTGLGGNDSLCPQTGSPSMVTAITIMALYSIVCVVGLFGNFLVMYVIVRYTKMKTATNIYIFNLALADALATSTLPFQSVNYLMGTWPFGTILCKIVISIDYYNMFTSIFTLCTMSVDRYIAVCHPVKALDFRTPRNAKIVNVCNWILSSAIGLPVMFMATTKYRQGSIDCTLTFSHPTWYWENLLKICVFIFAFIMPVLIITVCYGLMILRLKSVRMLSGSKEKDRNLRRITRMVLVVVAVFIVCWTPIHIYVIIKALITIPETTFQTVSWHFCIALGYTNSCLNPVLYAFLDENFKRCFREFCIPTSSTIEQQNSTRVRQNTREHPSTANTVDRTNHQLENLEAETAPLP
Chain of glucocorticoid receptor (GR) (P04150 whole entry, the tested form may be a part): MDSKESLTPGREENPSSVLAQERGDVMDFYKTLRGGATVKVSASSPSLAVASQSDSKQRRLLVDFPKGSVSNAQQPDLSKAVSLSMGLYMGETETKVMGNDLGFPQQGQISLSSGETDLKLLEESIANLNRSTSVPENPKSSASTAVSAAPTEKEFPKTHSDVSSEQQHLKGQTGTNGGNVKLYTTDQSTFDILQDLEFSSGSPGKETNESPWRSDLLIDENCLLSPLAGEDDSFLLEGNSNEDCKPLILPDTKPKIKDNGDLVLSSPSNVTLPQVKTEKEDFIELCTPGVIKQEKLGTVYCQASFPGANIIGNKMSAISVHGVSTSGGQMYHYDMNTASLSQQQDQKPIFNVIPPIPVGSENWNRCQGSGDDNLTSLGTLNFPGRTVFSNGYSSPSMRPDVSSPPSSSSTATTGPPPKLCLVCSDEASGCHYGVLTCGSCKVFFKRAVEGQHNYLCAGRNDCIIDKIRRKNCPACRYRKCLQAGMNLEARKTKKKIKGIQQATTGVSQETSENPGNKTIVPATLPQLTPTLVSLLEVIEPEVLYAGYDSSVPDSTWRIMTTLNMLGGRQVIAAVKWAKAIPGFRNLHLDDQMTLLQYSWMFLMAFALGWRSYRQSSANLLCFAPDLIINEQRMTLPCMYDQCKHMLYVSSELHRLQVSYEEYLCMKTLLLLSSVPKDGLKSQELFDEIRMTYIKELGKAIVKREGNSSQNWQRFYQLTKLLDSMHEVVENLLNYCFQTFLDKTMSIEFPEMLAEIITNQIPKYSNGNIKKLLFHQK
Chain of mGluR6 (O15303 25-877): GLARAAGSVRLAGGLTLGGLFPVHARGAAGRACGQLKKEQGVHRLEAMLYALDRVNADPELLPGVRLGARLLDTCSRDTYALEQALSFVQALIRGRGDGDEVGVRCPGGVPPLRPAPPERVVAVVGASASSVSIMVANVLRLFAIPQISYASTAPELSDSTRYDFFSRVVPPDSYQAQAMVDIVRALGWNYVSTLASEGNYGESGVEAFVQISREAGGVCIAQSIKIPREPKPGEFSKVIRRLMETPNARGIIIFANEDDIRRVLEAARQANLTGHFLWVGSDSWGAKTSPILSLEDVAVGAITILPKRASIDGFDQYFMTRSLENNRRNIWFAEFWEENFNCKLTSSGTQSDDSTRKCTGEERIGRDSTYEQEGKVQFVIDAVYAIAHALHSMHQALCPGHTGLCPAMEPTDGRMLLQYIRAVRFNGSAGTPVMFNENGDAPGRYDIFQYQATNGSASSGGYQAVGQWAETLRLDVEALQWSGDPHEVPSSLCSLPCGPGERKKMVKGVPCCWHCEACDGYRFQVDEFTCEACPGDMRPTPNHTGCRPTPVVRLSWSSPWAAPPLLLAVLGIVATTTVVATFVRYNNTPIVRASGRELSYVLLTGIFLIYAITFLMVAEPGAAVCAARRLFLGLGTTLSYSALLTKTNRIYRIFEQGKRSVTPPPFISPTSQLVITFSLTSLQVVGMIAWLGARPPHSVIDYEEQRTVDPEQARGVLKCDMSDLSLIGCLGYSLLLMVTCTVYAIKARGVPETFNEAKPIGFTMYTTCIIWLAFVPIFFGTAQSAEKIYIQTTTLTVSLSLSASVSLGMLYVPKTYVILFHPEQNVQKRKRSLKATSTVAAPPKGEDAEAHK
Chain of Neurokinin receptor (NK1) (P25103 whole entry): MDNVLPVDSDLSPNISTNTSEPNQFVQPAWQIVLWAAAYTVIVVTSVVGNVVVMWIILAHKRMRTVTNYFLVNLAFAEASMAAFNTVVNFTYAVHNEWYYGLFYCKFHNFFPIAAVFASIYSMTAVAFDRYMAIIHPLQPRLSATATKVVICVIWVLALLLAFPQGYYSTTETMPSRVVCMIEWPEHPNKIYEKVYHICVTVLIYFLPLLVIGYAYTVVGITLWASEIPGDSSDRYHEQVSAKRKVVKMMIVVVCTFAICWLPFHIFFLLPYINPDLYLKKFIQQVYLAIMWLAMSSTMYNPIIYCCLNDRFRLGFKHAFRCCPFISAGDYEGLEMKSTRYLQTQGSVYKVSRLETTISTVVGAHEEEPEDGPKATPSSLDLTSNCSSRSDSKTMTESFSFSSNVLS
Chain of sigma-1 receptors (Q9R0C9 whole entry): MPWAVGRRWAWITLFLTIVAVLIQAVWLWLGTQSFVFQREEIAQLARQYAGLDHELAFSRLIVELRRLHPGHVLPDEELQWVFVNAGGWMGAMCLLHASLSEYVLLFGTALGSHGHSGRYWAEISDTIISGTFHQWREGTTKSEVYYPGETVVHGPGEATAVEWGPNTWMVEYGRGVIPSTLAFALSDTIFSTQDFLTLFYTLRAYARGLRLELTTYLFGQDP
Chain of mGluR2 (Q14416 19-872): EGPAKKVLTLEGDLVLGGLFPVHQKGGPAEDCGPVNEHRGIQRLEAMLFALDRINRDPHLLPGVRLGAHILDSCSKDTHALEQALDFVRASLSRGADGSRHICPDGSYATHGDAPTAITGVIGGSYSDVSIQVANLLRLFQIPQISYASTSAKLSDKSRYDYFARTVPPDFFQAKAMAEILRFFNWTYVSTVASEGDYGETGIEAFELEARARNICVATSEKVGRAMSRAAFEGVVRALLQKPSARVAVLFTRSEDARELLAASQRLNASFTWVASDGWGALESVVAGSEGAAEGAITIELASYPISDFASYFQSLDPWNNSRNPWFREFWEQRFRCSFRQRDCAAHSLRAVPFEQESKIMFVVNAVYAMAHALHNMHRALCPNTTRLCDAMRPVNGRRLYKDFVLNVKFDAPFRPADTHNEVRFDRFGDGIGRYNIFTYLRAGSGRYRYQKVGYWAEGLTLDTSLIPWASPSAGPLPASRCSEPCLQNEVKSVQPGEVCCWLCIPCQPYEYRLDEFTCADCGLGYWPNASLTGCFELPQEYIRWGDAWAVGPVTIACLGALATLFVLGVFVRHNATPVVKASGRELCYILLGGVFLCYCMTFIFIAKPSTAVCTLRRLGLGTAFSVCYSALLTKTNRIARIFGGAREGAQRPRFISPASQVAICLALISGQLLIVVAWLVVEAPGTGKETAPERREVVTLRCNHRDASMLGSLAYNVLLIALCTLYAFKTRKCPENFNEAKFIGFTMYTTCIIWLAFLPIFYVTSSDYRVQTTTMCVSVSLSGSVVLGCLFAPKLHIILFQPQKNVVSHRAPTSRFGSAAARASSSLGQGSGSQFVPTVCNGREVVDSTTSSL
Chain of mGluR1 (Q13255 19-1194): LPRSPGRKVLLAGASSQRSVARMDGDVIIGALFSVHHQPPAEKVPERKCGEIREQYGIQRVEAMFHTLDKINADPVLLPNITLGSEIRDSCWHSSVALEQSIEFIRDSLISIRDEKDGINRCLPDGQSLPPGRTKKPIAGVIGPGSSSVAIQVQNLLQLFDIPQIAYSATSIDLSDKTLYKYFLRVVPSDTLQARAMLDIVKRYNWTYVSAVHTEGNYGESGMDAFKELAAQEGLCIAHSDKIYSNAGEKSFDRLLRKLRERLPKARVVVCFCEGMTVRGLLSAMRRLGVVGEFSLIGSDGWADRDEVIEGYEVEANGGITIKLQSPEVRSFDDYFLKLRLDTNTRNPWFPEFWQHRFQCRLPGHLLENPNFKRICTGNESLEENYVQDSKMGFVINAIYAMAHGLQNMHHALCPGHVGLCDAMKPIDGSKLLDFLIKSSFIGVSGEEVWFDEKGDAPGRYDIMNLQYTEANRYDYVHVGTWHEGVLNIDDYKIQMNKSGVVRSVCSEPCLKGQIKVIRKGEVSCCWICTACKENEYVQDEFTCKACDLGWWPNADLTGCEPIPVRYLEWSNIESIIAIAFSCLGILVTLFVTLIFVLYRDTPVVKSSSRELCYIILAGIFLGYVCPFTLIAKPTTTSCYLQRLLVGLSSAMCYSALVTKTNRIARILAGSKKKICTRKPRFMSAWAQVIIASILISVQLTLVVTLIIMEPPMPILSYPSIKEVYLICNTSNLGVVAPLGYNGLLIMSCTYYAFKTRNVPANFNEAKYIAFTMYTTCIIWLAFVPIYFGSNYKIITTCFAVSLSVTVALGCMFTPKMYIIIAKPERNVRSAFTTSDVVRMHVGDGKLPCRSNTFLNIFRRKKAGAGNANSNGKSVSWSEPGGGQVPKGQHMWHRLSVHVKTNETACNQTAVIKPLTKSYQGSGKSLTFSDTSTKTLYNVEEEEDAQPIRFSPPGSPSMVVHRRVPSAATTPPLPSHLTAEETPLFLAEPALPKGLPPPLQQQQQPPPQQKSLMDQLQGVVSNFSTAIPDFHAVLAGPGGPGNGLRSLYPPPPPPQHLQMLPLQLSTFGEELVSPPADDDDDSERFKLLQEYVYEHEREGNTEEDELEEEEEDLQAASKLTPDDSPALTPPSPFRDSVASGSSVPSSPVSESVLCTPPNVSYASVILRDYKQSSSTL

Structure (SMILES): N[C@@]1(c2ccccc2Cl)CCC[C@@H](O)C1=O [(2R,6R)-HNK, (2R,6R)-hydroxynorketamine]
- displacement of [^3H]MK-801 (NMDAR binding) ([1]; concentrations up to 100 μM): no displacement
- displacement of [^3H]MK801 binding ([1]; rat brain membranes): failed to displace
- binding to opioid receptors (MOR) ([2]; concentrations up to 100 μM): does not bind
- MOR binding, displacement of [^3H]DAMGO ([2]; rat brain membranes): failed to displace
- cAMP response (inhibition of cAMP accumulation) [3]: did not induce any cAMP response
- hits in competitive screen [4]: No hits
- binding of Substance P to NK1 in screen [5]: increases binding of Substance P
- displacement of [^3H]LY341475 [6]: failed to displace
- functional responses at mGluR2/3 [7]: did not affect
- effect in functional assay at mGluR1 [8]: no effects
- effect in functional assay at mGluR6 [9]: no effects
- effect in functional assay at mGluR8 [10]: no effects
- binding to sigma receptors ([^3H]-pentazocine) [11]: did not bind
- high-confidence (2R,6R)-HNK-protein interactions [12]: did not identify any positive high-confidence (2R,6R)-HNK-protein interactions
- interaction with TrkB [13]: failed to interact
- interaction with GR [14]: failed to interact
- metabolic activity in the PFC [15]: did not see any metabolic activity
- regional metabolic connectivity profile [15]: closely resembled the saline condition
- brain metabolic activity ([^18F]-FDG uptake), voxel-wise analysis ([15]; insula, nucleus accumbens, globus pallidus, thalamus, cortices, cerebellum): mild but significant increase
- FDG uptake in the nucleus accumbens, ROI-based ([15]; vs saline): ~ 10 % increase
- locomotor activity, acute [16]: did not alter locomotor activity
- pressing on first session after heroin substitution [17]: pressed significantly more
- self-administration on successive sessions after heroin substitution [17]: rapid extinction of self-administration
- concentration achieved in the brain [18]: ~ 10 μM
- maximum extracellular concentration in the hippocampus [19]: ~ 8 μM
- NMDAR-associated neurotoxicity [20]: does not produce NMDAR-associated neurotoxicity
- affinity for opioid receptors by computational modeling [21]: high (i.e. in the nanomolar range) affinity
